Values after ≈ are worked out from the molar mass of the structure shown.
Assays:
Staphylococcus aureus [1] = assay: Ratio of MBC to MIC against Staphylococcus aureus MTCC 96; assay type: functional
Micrococcus luteus [2] = assay: Ratio of MBC to MIC against Micrococcus luteus MTCC 2470; assay type: functional
Staphylococcus aureus [3] = assay: Antibacterial activity against Staphylococcus aureus MTCC 96 assessed as inhibition of bacterial growth incubated for 24 hrs by agar well diffusion method; assay type: functional; details: MTCC 96, 24 h
Method in brief: (§1)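 Strains from MTCC; inoculum at 0.5 McFarland spread on Mueller-Hinton agar; 6 mm wells loaded with compound over 125–0.97 µg/mL; ciprofloxacin positive control (same range), DMSO negative control. Plates held 24 h at 37 °C; MIC taken as lowest concentration giving a clear inhibition zone. Triplicate runs, mean MIC reported.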

Staphylococcus aureus [4] = assay: Antibacterial activity against Staphylococcus aureus MLS-16 MTCC 2940 assessed as inhibition of bacterial growth incubated for 24 hrs by agar well diffusion method; assay type: functional; details: MLS-16 MTCC 2940, 24 h; method in brief: as §1
Bacillus subtilis [5] = assay: Antibacterial activity against Bacillus subtilis MTCC 121 assessed as inhibition of bacterial growth incubated for 24 hrs by agar well diffusion method; assay type: functional; details: MTCC 121, 24 h; method in brief: as §1
Escherichia coli [6] = assay: Antibacterial activity against Escherichia coli MTCC 739 assessed as inhibition of bacterial growth incubated for 24 hrs by agar well diffusion method; assay type: functional; details: MTCC 739, 24 h; method in brief: as §1
Pseudomonas aeruginosa [7] = assay: Antibacterial activity against Pseudomonas aeruginosa MTCC 2453 assessed as inhibition of bacterial growth incubated for 24 hrs by agar well diffusion method; assay type: functional; details: MTCC 2453, 24 h; method in brief: as §1
Candida albicans [8] = assay: Antifungal activity against Candida albicans MTCC 3017 assessed as inhibition of fungal growth incubated for 24 hrs by agar well diffusion method; assay type: functional; details: MTCC 3017, 24 h
Method in brief: (§2)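 Candida strains from MTCC, pre-cultured and spread on Mueller Hinton agar. Wells received compound dissolved in 10% DMSO, 125–0.97 µg/mL; miconazole standard over the same range, DMSO negative control. After 24 h at 37 °C, MIC was read as the lowest concentration giving an inhibition zone. Duplicate experiments, means given.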

Candida albicans [9] = assay: Antifungal activity against Candida albicans MTCC 1637 assessed as inhibition of fungal growth incubated for 24 hrs by agar well diffusion method; assay type: functional; details: MTCC 1637, 24 h; method in brief: as §2
Candida albicans [10] = assay: Antifungal activity against Candida albicans MTCC 4748 assessed as inhibition of fungal growth incubated for 24 hrs by agar well diffusion method; assay type: functional; details: MTCC 4748, 24 h; method in brief: as §2
Candida albicans [11] = assay: Antifungal activity against Candida albicans MTCC 7315 assessed as inhibition of fungal growth incubated for 24 hrs by agar well diffusion method; assay type: functional; details: MTCC 7315, 24 h; method in brief: as §2
Candida parapsilosis [12] = assay: Antifungal activity against Candida parapsilosis MTCC 1744 assessed as inhibition of fungal growth incubated for 24 hrs by agar well diffusion method; assay type: functional; details: Lodderomyces parapsilosis, MTCC 1744, 24 h; method in brief: as §2
Nakaseomyces glabratus [13] = assay: Antifungal activity against Candida glabrata MTCC 3019 assessed as inhibition of fungal growth incubated for 24 hrs by agar well diffusion method; assay type: functional; details: MTCC 3019, 24 h; method in brief: as §2
Pichia sporocuriosa [14] = assay: Antifungal activity against Issatchenkia hanoiensis MTCC 4755 assessed as inhibition of fungal growth incubated for 24 hrs by agar well diffusion method; assay type: functional; details: MTCC 4755, 24 h; method in brief: as §2
Micrococcus luteus [15] = assay: Bactericidal activity against Micrococcus luteus MTCC 2470 assessed as bacterial killing incubated for 24 hrs; assay type: functional; details: MTCC 2470, 24 h
Method in brief: (§3)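 Broth tube assay: compound at 0–125 µg/mL in Mueller Hinton broth, overnight culture added to 0.5 McFarland (1.5 × 10^8 cfu/mL), held 24 h at 37 °C. 10 µL from each tube plated on Mueller Hinton agar. MBC is the lowest concentration that kills the strain. Duplicates, means reported.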

Staphylococcus aureus [16] = assay: Bactericidal activity against Staphylococcus aureus MTCC 96 assessed as bacterial killing incubated for 24 hrs; assay type: functional; details: MTCC 96, 24 h; method in brief: as §3
Escherichia coli [17] = assay: Bactericidal activity against Escherichia coli MTCC 739 assessed as bacterial killing incubated for 24 hrs; assay type: functional; details: MTCC 739, 24 h; method in brief: as §3
Pseudomonas aeruginosa [18] = assay: Bactericidal activity against Pseudomonas aeruginosa MTCC 2453 assessed as bacterial killing incubated for 24 hrs; assay type: functional; details: MTCC 2453, 24 h; method in brief: as §3
MRC5 = assay: Cytotoxicity against human MRC5 cells incubated for 48 hrs by MTT assay; assay type: cell-based; details: MRC5, 48 h
Method in brief: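 Normal human lung MRC5 cells grown 24 h in 96-well plates, then exposed to a range of compound concentrations for 48 h. MTT (250 µg/mL) added for 2 h, medium replaced by DMSO, absorbance read at 570 nm. Miconazole positive control, DMSO negative control. Triplicates, mean ± S.D.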

Pichia kudriavzevii [19] = assay: Fungicidal activity against Candida krusei MTCC 3020 assessed as fungal killing incubated for 24 hrs; assay type: functional; details: MTCC 3020, 24 h
Method in brief: (§4)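 Compound at 125–0.97 µg/mL in Mueller Hinton broth in microcentrifuge tubes, each Candida strain added, held 24 h at 37 °C. 10 µL of the treated suspension plated on Mueller Hinton agar and incubated a further 24 h at 37 °C. MFC is the lowest concentration that kills the strain. Duplicates, means reported.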

Candida albicans [20] = assay: Fungicidal activity against Candida albicans MTCC 227 assessed as fungal killing incubated for 24 hrs; assay type: functional; details: MTCC 227, 24 h; method in brief: as §4
Candida albicans [21] = assay: Fungicidal activity against Candida albicans MTCC 4748 assessed as fungal killing incubated for 24 hrs; assay type: functional; details: MTCC 4748, 24 h; method in brief: as §4
Candida parapsilosis [22] = assay: Fungicidal activity against Candida parapsilosis MTCC 1744 assessed as fungal killing incubated for 24 hrs; assay type: functional; details: Lodderomyces parapsilosis, MTCC 1744, 24 h; method in brief: as §4
Nakaseomyces glabratus [23] = assay: Fungicidal activity against Candida glabrata MTCC 3019 assessed as fungal killing incubated for 24 hrs; assay type: functional; details: MTCC 3019, 24 h; method in brief: as §4
Pichia sporocuriosa [24] = assay: Fungicidal activity against Issatchenkia hanoiensis MTCC 4755 assessed as fungal killing incubated for 24 hrs; assay type: functional; details: MTCC 4755, 24 h; method in brief: as §4
Staphylococcus aureus [25] = assay: Ratio of MBC to MIC against Staphylococcus aureus MLS-16 MTCC 2940; assay type: functional
Bacillus subtilis [26] = assay: Ratio of MBC to MIC against Bacillus subtilis MTCC 121; assay type: functional
Candida albicans [27] = assay: Ratio of MFC to MIC against Candida albicans MTCC 1637; assay type: functional
Candida albicans [28] = assay: Ratio of MFC to MIC against Candida albicans MTCC 4748; assay type: functional
Method in brief: (§5)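 MIC by agar well diffusion: Candida lawns on Mueller-Hinton agar, wells loaded with compound in 10% DMSO (125–0.97 µg/mL), 24 h at 37 °C, lowest concentration giving an inhibition zone. MFC: compound in Mueller-Hinton broth (125–0.97 µg/mL) with yeast, 24 h at 37 °C, 10 µL plated on agar, lowest killing concentration after 24 h. Ratio is MFC/MIC.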

Candida albicans [29] = assay: Ratio of MFC to MIC against Candida albicans MTCC 7315; assay type: functional; method in brief: as §5
Candida parapsilosis [30] = assay: Ratio of MFC to MIC against Candida parapsilosis MTCC 1744; assay type: functional; method in brief: as §5
Nakaseomyces glabratus [31] = assay: Ratio of MFC to MIC against Candida glabrata MTCC 3019; assay type: functional; method in brief: as §5
Pichia kudriavzevii [32] = assay: Ratio of MFC to MIC against Candida krusei MTCC 3020; assay type: functional; method in brief: as §5
Pichia sporocuriosa [33] = assay: Ratio of MFC to MIC against Issatchenkia hanoiensis MTCC 4755; assay type: functional; method in brief: as §5
Escherichia coli [34] = assay: Ratio of MBC to MIC for Escherichia coli MTCC 739; assay type: functional
Pseudomonas aeruginosa [35] = assay: Ratio of MBC to MIC for Pseudomonas aeruginosa MTCC 2453; assay type: functional
Raoultella planticola = assay: Ratio of MBC to MIC for Klebsiella planticola MTCC 530; assay type: functional

MIC (Staphylococcus aureus [3]) [µg/mL]	MIC (Staphylococcus aureus [4]) [µg/mL]	MIC (Bacillus subtilis [5]) [µg/mL]	MIC (Escherichia coli [6]) [µg/mL]	MIC (Pseudomonas aeruginosa [7]) [µg/mL]	MIC (Candida albicans [8]) [µg/mL]	MIC (Candida albicans [9]) [µg/mL]	MIC (Candida albicans [10]) [µg/mL]	MIC (Candida albicans [11]) [µg/mL]	MIC (Candida parapsilosis [12]) [µg/mL]	MIC (Nakaseomyces glabratus [13]) [µg/mL]	MIC (Pichia sporocuriosa [14]) [µg/mL]	SMILES	Ratio (Staphylococcus aureus [1])	Ratio (Micrococcus luteus [2])	MBC (Micrococcus luteus [15]) [µg/mL]	MBC (Staphylococcus aureus [16]) [µg/mL]	MBC (Escherichia coli [17]) [µg/mL]	MBC (Pseudomonas aeruginosa [18]) [µg/mL]	IC50 (MRC5) [µg/mL]	MFC (Pichia kudriavzevii [19]) [µg/mL]	further results
3.9 (≈ 10.1 µM)	3.9 (≈ 10.1 µM)	7.8 (≈ 20.2 µM)	3.9 (≈ 10.1 µM)	7.8 (≈ 20.2 µM)	3.9 (≈ 10.1 µM)	15.6 (≈ 40.4 µM)	15.6 (≈ 40.4 µM)	15.6 (≈ 40.4 µM)	15.6 (≈ 40.4 µM)	15.6 (≈ 40.4 µM)	15.6 (≈ 40.4 µM)	COc1ccc2c(c1)Cc1c(C(=O)N/N=C/c3c(F)cc(F)cc3F)n[nH]c1-2	2	2	15.6 (≈ 40.4 µM)	7.8 (≈ 20.2 µM)	7.8 (≈ 20.2 µM)	15.6 (≈ 40.4 µM)	37.2 (≈ 96.3 µM)	31.2 (≈ 80.8 µM)	MFC (Candida albicans [20]): 15.6 µg/mL (≈ 40.4 µM); MFC (Candida albicans [21]): 31.2 µg/mL (≈ 80.8 µM); MFC (Candida parapsilosis [22]): 31.2 µg/mL (≈ 80.8 µM); MFC (Nakaseomyces glabratus [23]): 31.2 µg/mL (≈ 80.8 µM); MFC (Pichia sporocuriosa [24]): 31.2 µg/mL (≈ 80.8 µM); Ratio (Staphylococcus aureus [25]): 2; Ratio (Bacillus subtilis [26]): 2; Ratio (Candida albicans [27]): 2; Ratio (Candida albicans [28]): 2; Ratio (Candida albicans [29]): 2; Ratio (Candida parapsilosis [30]): 2; Ratio (Nakaseomyces glabratus [31]): 2; Ratio (Pichia kudriavzevii [32]): 2; Ratio (Pichia sporocuriosa [33]): 2; Ratio (Escherichia coli [34]): 2; Ratio (Pseudomonas aeruginosa [35]): 2; Ratio (Raoultella planticola): 2
3.9 (≈ 10.3 µM)	3.9 (≈ 10.3 µM)	7.8 (≈ 20.6 µM)	3.9 (≈ 10.3 µM)	7.8 (≈ 20.6 µM)	3.9 (≈ 10.3 µM)	7.8 (≈ 20.6 µM)	7.8 (≈ 20.6 µM)	7.8 (≈ 20.6 µM)	7.8 (≈ 20.6 µM)	7.8 (≈ 20.6 µM)	15.6 (≈ 41.2 µM)	COc1ccc2c(c1)Cc1c(C(=O)N/N=C/c3ccc(O)c(OC)c3)n[nH]c1-2	2	2	7.8 (≈ 20.6 µM)	7.8 (≈ 20.6 µM)	7.8 (≈ 20.6 µM)	15.6 (≈ 41.2 µM)	40.8 (≈ 108 µM)	15.6 (≈ 41.2 µM)	MFC (Candida albicans [20]): 7.8 µg/mL (≈ 20.6 µM); MFC (Candida albicans [21]): 15.6 µg/mL (≈ 41.2 µM); MFC (Candida parapsilosis [22]): 15.6 µg/mL (≈ 41.2 µM); MFC (Nakaseomyces glabratus [23]): 15.6 µg/mL (≈ 41.2 µM); MFC (Pichia sporocuriosa [24]): 31.2 µg/mL (≈ 82.5 µM); Ratio (Staphylococcus aureus [25]): 2; Ratio (Bacillus subtilis [26]): 2; Ratio (Candida albicans [27]): 2; Ratio (Candida albicans [28]): 2; Ratio (Candida albicans [29]): 2; Ratio (Candida parapsilosis [30]): 2; Ratio (Nakaseomyces glabratus [31]): 2; Ratio (Pichia kudriavzevii [32]): 2; Ratio (Pichia sporocuriosa [33]): 2; Ratio (Escherichia coli [34]): 2; Ratio (Pseudomonas aeruginosa [35]): 2; Ratio (Raoultella planticola): 2
